Assay outcomes: PubChem BioAssay, several laboratories
Sampled rows, rich in hits. Any-hit rate of the full collection: about 3.6%.
AHR act = activators of human aryl hydrocarbon receptor | AHR-responsive luciferase reporter cells, luminescence | P35869 | activation, % at 5 µM | hit rate 2.5% among 320,000 | AID 2796; in the data active = activation above about 47%
Target sequence (P35869 whole entry, looked up): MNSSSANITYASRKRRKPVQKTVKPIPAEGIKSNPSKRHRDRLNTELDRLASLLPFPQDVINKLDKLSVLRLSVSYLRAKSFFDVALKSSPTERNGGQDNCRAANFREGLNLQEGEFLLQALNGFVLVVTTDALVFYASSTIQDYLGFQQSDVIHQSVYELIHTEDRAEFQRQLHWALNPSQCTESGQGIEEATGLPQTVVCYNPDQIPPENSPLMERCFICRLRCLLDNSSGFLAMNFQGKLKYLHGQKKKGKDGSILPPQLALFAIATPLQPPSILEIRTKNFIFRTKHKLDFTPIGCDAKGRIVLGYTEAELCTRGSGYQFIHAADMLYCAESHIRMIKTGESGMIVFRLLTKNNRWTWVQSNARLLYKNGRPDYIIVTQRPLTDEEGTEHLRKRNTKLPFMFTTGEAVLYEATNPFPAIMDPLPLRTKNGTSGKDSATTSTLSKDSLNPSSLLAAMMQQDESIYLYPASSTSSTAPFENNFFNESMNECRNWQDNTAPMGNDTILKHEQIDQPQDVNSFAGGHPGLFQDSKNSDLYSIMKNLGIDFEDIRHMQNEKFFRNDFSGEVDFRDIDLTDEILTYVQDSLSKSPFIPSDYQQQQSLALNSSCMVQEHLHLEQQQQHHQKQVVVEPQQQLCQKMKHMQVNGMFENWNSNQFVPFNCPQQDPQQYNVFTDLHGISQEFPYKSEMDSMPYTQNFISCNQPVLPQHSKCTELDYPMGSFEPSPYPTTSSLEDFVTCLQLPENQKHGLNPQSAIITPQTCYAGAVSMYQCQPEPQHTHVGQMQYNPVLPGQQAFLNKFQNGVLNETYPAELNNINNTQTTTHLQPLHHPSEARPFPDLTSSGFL
PolyA inh = inhibitors of polyadenylation in S. cerevisiae | S. cerevisiae SKY197-pL101 polyadenylation reporter, beta-gal luminescence; efflux-impaired pdr1/pdr3 knockout yeast; score 100 = 6 SD above DMSO | hit rate 0.02% among 300,000 | activity score, % at 12 µM;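 active = lowest replicate activity score at least 50, where 100 means six control SD above control mean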;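 also: yeast exposed to compound for 9 h at 30 °C; higher score means more reporter readthrough which indicates perturbed polyadenylation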
Hsp70 act = transcriptional activators of Hsp70 | hit rate 0.04% among 200,000 | activation, % at 10 µM | HeLa Hsp70 promoter luciferase reporter, luminescence; scaled: vehicle 0, proteasome-inhibitor control 100%;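 active = activation above the mean across all tested compounds plus 3 SD, cutoff set per campaign, cut at about 5.5% in these data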
PERK inhibitor = human PERK inhibition, primary cell-based screen; hit rate 0.17% among 220,000; inhibition, % at 5.6 µM; CHO PERK-DD fusion, SEAP luminescence translation reporter; Q9NZJ5; AID 1416;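 active = inhibition above the mean inhibition of all tested compounds plus 3 SD, set separately per screening campaign, cut at about 2.9% in these data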;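 also: PERK kinase domain activated by AP20187 dimerizer at 100 nM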
STAT3 act-1 = increases IL-6 driven STAT3 reporter signal | U3A cells, IL-6 STAT3-luciferase reporter, luminescence; 100% = signal with IL-6 EC80 alone | activation (% of control), % at 5.6 µM | hit rate 0.91% among 190,000;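 active = activation above the screen-wide mean of compound activation plus 3 SD, cut at about 130% in these data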
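System – human U3A cells carrying STAT3-luciferase construct · Probe or stimulus – Interleukin-6, 33 ng/mL · Schedule – compound 1 h, then IL-6 6 h at 37 °C · Signal – luminescence from STAT3-driven luciferase reporter · Evaluation – percent of IL-6-only median luminescence · Benchmarks – IL-6-only high control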
HSF1 inh = HSF1 inhibition. NIH3T3-HGL HSE-luciferase, MG132-induced, luminescence 8 h; stronger effect = lower value. activity change, negative = inhibition, % at 7.5 µM (by protocol). hit rate 0.77% among 300,000. AID 2098;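 active = more than half of replicate wells show activity change below -50%, luminescence cut by over half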;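 also: luciferase reports HSF-1 transcriptional activity via heat shock element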
STAT3 act-2 = STAT3 activation, confirmation assay; shares compounds with STAT3 act-1; hit rate 64% among 1,200; U3A STAT3-luciferase reporter, IL-6 potentiation, luminescence; U3A cells lack STAT1; 100 means same as IL-6 alone; potentiation (% of control), % at 5.7 µM;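 active = percent activation of the STAT3 luciferase reporter above a set limit taken from the earlier primary screen, cut at about 130% in these data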
NFkB act 2 = NF-kappaB activation in STAT3 activator counter-screen; activation (% of control), % at 5.7 µM; shares compounds with STAT3 act-1; hit rate 11% among 1,200; AID 1309; human cells, NF-kappaB reporter activation; in the data active = activation above about 120%;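 also: reporter induced by TNF-alpha stimulation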
STAT1 act = counter-screen for STAT3 activators: STAT1 activation; shares compounds with STAT3 act-1; NIH 3T3 STAT1-luciferase reporter, IFN-gamma, luminescence; activation (% of control), % at 5.7 µM; hit rate 13% among 1,200;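 active = activation above the solvent-only control well mean plus 3 SD, set per screening run, cut at about 120% in these data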
Large screens that a line does not name were inactive (follow-up assays come after a bar, where shown).

Cc1cc(N2CCCCC2)n2ncc(-c3ccccc3)c2n1	none
COc1ccc2nc(NC(=O)C3COc4ccccc4O3)sc2c1 (stereo unspecified)	none
Cc1cc(C)cc(NC(=S)NC(=O)Cc2ccccc2)c1	none (no result: Hsp70 act, PERK inhibitor, STAT3 act-1)
COCCn1c(C)cc(C(=O)CSc2ccc(NC(C)=O)cc2)c1C	none
CC(C)N(CC(O)COc1ccc(CC(N)=O)cc1)CC(O)COc1ccc(CC(N)=O)cc1 (stereo unspecified)	none (no result: Hsp70 act, PERK inhibitor, STAT3 act-1)
O=C(N/N=C/c1ccc(Br)s1)c1cccs1	none (no result: Hsp70 act, STAT3 act-1)
CCc1ccc(OCC(=O)N2CCc3ccccc32)cc1	none (no result: Hsp70 act, PERK inhibitor, STAT3 act-1)
CC(=O)N1CCC(=NNc2nc3ccccc3[nH]2)CC1	AHR act 62.6, STAT3 act-1 143.3 | STAT3 act-2 143.8 | NFkB act 2 inactive | STAT1 act inactive
CSc1ncc(C(=O)Nc2ccc(C(C)=O)cc2)c(C)n1	none (no result: AHR act, Hsp70 act, PERK inhibitor, STAT3 act-1)
C=CC[C@H](CC(=O)NCCO)C(=O)N[C@@H](COC(=O)[C@H](CC=C)CC(=O)OC(C)(C)C)Cc1c[nH]c2ccccc12	none (no result: PolyA inh, Hsp70 act, PERK inhibitor, STAT3 act-1, HSF1 inh)
Cc1nc(NC(=S)NC(=O)c2cccs2)ccc1Br	AHR act 71, STAT3 act-1 148 | STAT3 act-2 173 | NFkB act 2 inactive | STAT1 act inactive
Cc1ccc(S(=O)(=O)N(CC(O)CN2C(=O)NC(C)(C)C2=O)c2ccccc2)cc1 (stereo unspecified)	PolyA inh inconclusive, STAT3 act-1 187 | STAT3 act-2 inactive | NFkB act 2 inactive | STAT1 act inactive
CN1C(=O)c2ccccc2C(C(=O)NCCCN2CCCC2=O)C1c1c[nH]c2ccccc12 (stereo unspecified)	STAT3 act-1 152 | STAT3 act-2 136 | NFkB act 2 inactive | STAT1 act inactive
CC1CCCN(C(=O)COC(=O)Cc2c[nH]c3ccccc23)C1 (stereo unspecified)	none (no result: PolyA inh, Hsp70 act, PERK inhibitor, STAT3 act-1, HSF1 inh)
CN(C)S(=O)(=O)N1CCc2ccccc21	STAT3 act-1 146 | STAT3 act-2 inactive | NFkB act 2 inactive | STAT1 act inactive
CCOC(=O)c1cnn(-c2nc3c(C)cccc3s2)c1C	STAT3 act-1 152 | STAT3 act-2 inactive | NFkB act 2 inactive | STAT1 act inactive
O=C(NC(=S)Nc1nc(-c2ccccc2)cs1)c1ccco1	STAT3 act-1 139 | STAT3 act-2 140 | NFkB act 2 inactive | STAT1 act inactive
Cc1cc(C)n(-c2nc(NCCCO)c3c4c(sc3n2)CCCC4)n1	none
O=C(O)c1ccc(S(=O)(=O)c2ccc(Sc3ccc(C(=O)O)c(C(=O)O)c3)cc2)cc1	none
COc1cc(C(=O)Nc2ccc(C(N)=O)cc2)c([N+](=O)[O-])cc1OC	none
Clc1ccc(SCCOCCN2CCc3ccccc3C2)cc1	STAT3 act-1 137.1 | STAT3 act-2 inactive | NFkB act 2 inactive | STAT1 act inactive
CC1=NN(c2ccccc2)C(=O)/C1=C\c1cn(C)c2ccccc12	none
CC(=O)c1cccc2c(O)c(C3=Nc4ccccc4C3=O)[nH]c12	AHR act 61, STAT3 act-1 138 | STAT3 act-2 152 | NFkB act 2 136 | STAT1 act 181
COc1ccc2cc(C(=O)Nc3ccccc3)sc(=O)c2c1OC	none
O=C(c1cccnc1)N1CCc2ccccc21	STAT3 act-1 159 | STAT3 act-2 140 | NFkB act 2 inactive | STAT1 act inactive
CCn1c(SCc2nc3ccccc3s2)nnc1-c1ccccc1	STAT3 act-1 171 | STAT3 act-2 145 | NFkB act 2 inactive | STAT1 act 134
O=C(Nc1c(C(=O)O)[nH]c2ccccc12)NC1CCCCC1	STAT3 act-1 164 | STAT3 act-2 159 | NFkB act 2 inactive | STAT1 act inactive
Cn1c2ccccc2c2cc(C(=O)NNS(=O)(=O)c3ccc(F)cc3)sc21	AHR act 77, STAT3 act-1 136 | STAT3 act-2 inactive | NFkB act 2 inactive | STAT1 act inactive
COc1cccc(-c2nnc3sc(-c4ccccc4)nn23)c1	none
O=C(NCCSc1c[nH]c2ccccc12)c1ccco1	STAT3 act-1 140 | STAT3 act-2 inactive | NFkB act 2 inactive | STAT1 act 133
N#Cc1c(Cl)c(Cl)c2nnc(-c3ccc(Br)cc3)n2c1Cl	AHR act 55, STAT3 act-1 154 | STAT3 act-2 152 | NFkB act 2 inactive | STAT1 act inactive
O=[N+]([O-])c1cc(/C=N/Nc2nc3ccccc3[nH]2)c(O)cc1O	none
COc1cccc(OC)c1C(=O)NC(=S)Nc1ccc2c(c1)Cc1ccccc1-2	STAT3 act-1 150 | STAT3 act-2 inactive | NFkB act 2 inactive | STAT1 act inactive
Cc1nc(/N=C(\N)Nc2ccccc2)nc2ccccc12	STAT3 act-1 165.0 (no result: AHR act) | STAT3 act-2 157.4 | NFkB act 2 inactive | STAT1 act inactive
Cn1c(C(=O)c2ccccc2[N+](=O)[O-])nc2ccccc21	AHR act 48, STAT3 act-1 145 | STAT3 act-2 142 | NFkB act 2 inactive | STAT1 act inactive
O=C(C1CC(=O)N(c2ccc(F)cc2)C1)N1CCCCCC1 (stereo unspecified)	none (no result: Hsp70 act, PERK inhibitor, STAT3 act-1)
Cc1ccc(S(=O)(=O)N(CC(O)CN2C(=O)NC(C)(C)C2=O)c2cccc(C)c2)cc1 (stereo unspecified)	none (no result: Hsp70 act, STAT3 act-1)
Cc1cc(-c2ccc(Br)s2)nc(-n2cccc2)n1	STAT3 act-1 136 (no result: AHR act) | STAT3 act-2 inactive | NFkB act 2 inactive | STAT1 act inactive
Cc1ccc(-n2c(=S)[nH]c3sc4c(c3c2=O)CCC4)cc1	STAT3 act-1 137 | STAT3 act-2 inactive | NFkB act 2 inactive | STAT1 act inactive
Cc1c(NC(=O)COC(=O)c2cc3c4ccccc4n(C)c3s2)c(=O)n(-c2ccccc2)n1C	STAT3 act-1 158 | STAT3 act-2 136 | NFkB act 2 inactive | STAT1 act inactive
Cc1csc(NC(=O)Cc2coc3cc(C)c(C(C)C)cc23)n1	STAT3 act-1 137 | STAT3 act-2 inactive | NFkB act 2 inactive | STAT1 act inactive
Cc1ccc(NC(=O)c2ccccc2Br)cc1S(=O)(=O)N(C)C	none
Cc1nnc(SCc2nc3ccccc3s2)n1-c1ccccc1	STAT3 act-1 147 | STAT3 act-2 149 | NFkB act 2 inactive | STAT1 act 134
O=S(=O)(Nc1cc(Sc2cccc3cccnc23)c(O)c2ccccc12)c1ccccc1	STAT3 act-1 176.3 (no result: AHR act) | STAT3 act-2 148.2 | NFkB act 2 128.1 | STAT1 act 128.4
